Assay results from ChEMBL document CHEMBL1817630, “Stereostructure-based differences in the interactions of cardiotoxic local anesthetics with cholesterol-containing biomimetic membranes” (Bioorg Med Chem, 2011).
Calls of active or inactive are those of the source. The rule behind the calls is not given here.

How the values were obtained:
[1] = tested on: Lipid bilayer; test: Binding affinity to DPH-labeled liposomal membrane without cholesterol assessed as increase in membrane fluidity by measuring decrease in DPH fluorescence polarization after 5 mins by spectrofluorometry
Method in brief: (§1)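 Fresh DPH-labeled liposomes (ethanol injection into HEPES pH 7.4 with NaCl/KCl) contained 0–45 mol% cholesterol, with the remaining lipids POPC/POPE/CL/POPS/POPI/SM at 25:16:10:3:3:3. Enantiomer pairs were tested on the same day. Each was given at 200 uM final with DMSO at 0.5% v/v, and vehicle controls matched. After 5 min at 37 °C, DPH fluorescence polarization was measured. Values are % polarization change relative to control, mean ± SEM, n=7.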

[2] = tested on: Lipid bilayer; test: Binding affinity to DPH-labeled liposomal membrane containing 5 to 45 mol% cholesterol assessed as increase in membrane fluidity by measuring decrease in DPH fluorescence polarization after 5 mins by spectrofluorometry; method in brief: as §1
[3] = tested on: Lipid bilayer; test: Binding affinity to DPH-labeled liposomal membrane containing 40 mol% cholesterol assessed as increase in membrane fluidity by measuring decrease in DPH fluorescence polarization at 200 uM after 5 mins by spectrofluorometry; method in brief: as §1
[4] = tested on: Lipid bilayer; test: Binding affinity to DPH-labeled liposomal membrane containing 20 mol% cardiolipin 40 mol% cholesterol assessed as increase in membrane fluidity by measuring decrease in DPH fluorescence polarization at 200 uM after 5 mins by spectrofluorometry
Method in brief: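 DPH-labeled liposomes made by ethanol injection (10 mM total lipid, 50 uM DPH in the injected stock) into 10 mM HEPES pH 7.4 with 125 mM NaCl and 25 mM KCl. Membranes held 0 or 20 mol% cardiolipin, with or without 40 mol% cholesterol, and POPC/POPE/POPS/POPI/SM at 25:16:3:3:3. Drug was added at 200 uM final in 0.5% DMSO, incubated 37 °C for 5 min, and DPH polarization read. Results are % change vs DMSO control, mean ± SEM, n=7.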

[5] = tested on: Lipid bilayer; test: Increase in membrane fluidity in DPH-labeled liposomal membrane containing 20 mol% cardiolipin 40 mol% cholesterol assessed as change in DPH fluorescence polarization at 200 uM after 5 mins by spectrofluorometry relative to liposome without cardiolipin
[6] = organism: Canis familiaris; test: Cardiotoxicity in dog assessed as total plasma concentration causing cardiovascular collapse measured after 20 mins; assay type: toxicity, organism-based, Canis lupus familiaris
[7] = tested on: Lipid bilayer; test: Increase in membrane fluidity in DPH-labeled liposomal membrane containing 40 mol% cholesterol assessed as change in DPH fluorescence polarization at 200 uM after 5 mins by spectrofluorometry relative to control; assay type: cell membranes; method in brief: as §1
[8] = organism: Canis familiaris; test: Cardiotoxicity in dog assessed as free plasma concentration causing cardiovascular collapse measured after 20 mins; assay type: toxicity, organism-based, Canis lupus familiaris

| Activity [1] | Activity [2] | Activity [3] | Activity [4] | fold change (FC) [5] | fold change (FC) [7] | SMILES | Activity [6] | Activity [8] |
| --- | --- | --- | --- | --- | --- | --- | --- | --- |
| Active | Active | Active | Active | 3.7 | – | CCCCN1CCCC[C@@H]1C(=O)Nc1c(C)cccc1C | – | – |
| Active | Active | Active | Active | – | 1.7 | CCCCN1CCCCC1C(=O)Nc1c(C)cccc1C (racemic) [BUPIVACAINE] | 39 µM | 10 µM |
| Active | – | Active | Active | 3.7 | 1.4 | CCCCN1CCCC[C@H]1C(=O)Nc1c(C)cccc1C [LEVOBUPIVACAINE] | 49 µM | 17 µM |
| – | – | – | – | – | 1 | CCCN1CCCC[C@H]1C(=O)Nc1c(C)cccc1C [ROPIVACAINE] | 64 µM | 36 µM |
